In ChEMBL document CHEMBL1765055 (J Med Chem, 2011):
“And” between values parts separate entries of the source, which are not always exact repeats. Identical values can stand only once. Non-standard residues stand in square brackets, D forms with d. Residues, ends and D or L forms follow the SMILES beside them. N(4-hydroxyphenethyl)Gly = O=C(O)CNCCc1ccc(O)cc1; Gly(N-4-hydroxybenzyl) = O=C(O)CNCc1ccc(O)cc1; N(1S-Me-propyl)Gly = CC[C@H](C)NCC(=O)O

Experiments:
Homo sapiens = organism: Homo sapiens; experiment: Selectivity ratio of Ki for human NTS1 to Ki for human NTS2
[1] = target: T1, Neurotensin receptor type 1 (Homo sapiens, UniProt P30989); experiment: Displacement of [3H]neurotensin from human NTS1 receptor expressed in CHO cells; assay type: cell-based
T1 sequence (P30989 whole entry): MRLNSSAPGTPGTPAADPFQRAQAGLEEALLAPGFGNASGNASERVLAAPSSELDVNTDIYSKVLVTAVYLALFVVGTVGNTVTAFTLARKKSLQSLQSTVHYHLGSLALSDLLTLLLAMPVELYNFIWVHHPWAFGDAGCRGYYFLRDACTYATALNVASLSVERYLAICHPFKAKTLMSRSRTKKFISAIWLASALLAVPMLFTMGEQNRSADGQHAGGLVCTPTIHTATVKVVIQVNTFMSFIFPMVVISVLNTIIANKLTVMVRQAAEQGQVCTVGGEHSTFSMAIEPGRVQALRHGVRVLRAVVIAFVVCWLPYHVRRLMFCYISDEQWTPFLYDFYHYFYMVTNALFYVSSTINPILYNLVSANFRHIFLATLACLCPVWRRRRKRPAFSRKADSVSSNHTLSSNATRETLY

[2] = target: T2, Neurotensin receptor type 2 (Homo sapiens, UniProt O95665); experiment: Displacement of [3H]NT from human NTS2 receptor expressed in HEK293 cells; assay type: cell-based
T2 sequence (O95665 whole entry): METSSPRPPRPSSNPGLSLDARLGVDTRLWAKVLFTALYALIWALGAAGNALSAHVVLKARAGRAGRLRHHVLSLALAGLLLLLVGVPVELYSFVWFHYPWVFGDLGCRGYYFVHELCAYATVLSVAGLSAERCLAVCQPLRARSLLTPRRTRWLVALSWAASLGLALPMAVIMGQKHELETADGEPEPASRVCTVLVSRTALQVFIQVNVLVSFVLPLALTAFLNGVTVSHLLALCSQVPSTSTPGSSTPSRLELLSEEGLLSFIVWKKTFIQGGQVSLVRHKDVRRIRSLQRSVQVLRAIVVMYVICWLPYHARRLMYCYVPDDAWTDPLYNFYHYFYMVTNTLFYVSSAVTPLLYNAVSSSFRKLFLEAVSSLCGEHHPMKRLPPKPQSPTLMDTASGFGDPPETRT

[3] = target: T2, Neurotensin receptor type 2; experiment: Agonist activity at human NTS2 receptor expressed in HEK293 cells assessed as inhibition of constitutive activity on MAPK-mediated luciferase activity; assay type: functional, cell-based
[4] = target: T2, Neurotensin receptor type 2; experiment: Ratio of compound Emax to neurotensin Emax for human NTS2 receptor
[5] = target: T1, Neurotensin receptor type 1; experiment: Ratio of compound Emax to neurotensin Emax for human NTS1 receptor
[6] = target: T2, Neurotensin receptor type 2; experiment: Agonist activity at human NTS2 receptor expressed in HEK293 cells assessed as inhibition of constitutive activity on MAPK-mediated luciferase activity at 3 uM in presence of SR142948A; assay type: functional, cell-based
In short: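 HEK 293 cells transiently expressing hNTS2 plus Elk1 trans-activator/luciferase reporter plasmids were reseeded in 1% FBS medium. They received 3 μM compound together with graded concentrations of the antagonist SR142948A for 24 h at 37 °C. Luciferase luminescence was measured as the readout of constitutive MAPK activity. Mean curves came from 7–11 independent experiments in triplicate.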

In the case of H-RRAYIL-OH [listing 1 of 2 here], the Ratio Ki (Homo sapiens) is reported as 0.41.

For `CC[C@H](C)N(CC(=O)N[C@@H](CC(C)C)C(=O)O)C(=O)[C@H](Cc1ccc(O)cc1)NC(=O)[C@@H]1CCCN1C(=O)[C@H](CCCCN)NC(=O)[C@@H](N)CCCCN` (H-KKPY[N(1S-Me-propyl)Gly]L-OH), the Ki [1] was 3 µM and 3.3 µM and the Ki [2] was 0.33 µM and 1.2 µM.

In the case of H-ARPYIL-OH, the Ki [1] is reported as 0.0046 µM, the Ki [2] is reported as 0.056 µM and the Ratio Ki (Homo sapiens) is reported as 0.082.

Work on `CC[C@H](C)[C@H](NC(=O)CN(CCc1ccc(O)cc1)C(=O)[C@@H]1CCCN1C(=O)[C@H](CCCNC(=N)N)NC(=O)[C@@H](N)CCCCN)C(=O)N[C@@H](CC(C)C)C(=O)O` (H-KRP[N(4-hydroxyphenethyl)Gly]IL-OH) yielded a Ki [1] of 8.3 µM, a Ki [2] of 0.0044 µM and a Ratio Ki (Homo sapiens) of 1900. The EC50 [3] was 0.69 µM and the Emax [4] was 4.6.

`CC[C@H](C)[C@H](NC(=O)CN(CCc1ccccc1)C(=O)[C@@H]1CCCN1C(=O)[C@H](CCCN=C(N)N)NC(=O)[C@@H](N)CCCN=C(N)N)C(=O)N[C@@H](CC(C)C)C(=O)O` showed a Ki [2] of 0.02 µM.

`CC[C@H](C)[C@H](NC(=O)CN(CCc1ccc(O)cc1)C(=O)[C@@H]1CCCN1C(=O)[C@H](CCCCN)NC(=O)[C@@H](N)CCCNC(=N)N)C(=O)N[C@@H](CC(C)C)C(=O)O` (H-RKP[N(4-hydroxyphenethyl)Gly]IL-OH) showed a Ki [1] of 80 µM, a Ki [2] of 0.0067 µM and a Ratio Ki (Homo sapiens) of 12000. It also gave an EC50 [3] of 0.84 µM, an Emax [5] of 0.07 and an Emax [4] of 2.6.

Compound `CC[C@H](C)[C@H](NC(=O)[C@H](CC1=CC=C(O)CC1)NC(=O)[C@@H]1CCCN1C(=O)[C@H](CCCNC(=N)N)NC(=O)[C@@H](N)CCCNC(=N)N)C(=O)N[C@@H](CC(C)C)C(=O)O` has a Kd [2] of 0.0012 µM.

For H-RRPAIL-OH [listing 1 of 2 here], the Ki [1] was 1.3 µM and the Ki [2] was 0.083 µM.

`CC[C@H](C)[C@H](NC(=O)CN(CCc1ccc(O)cc1)C(=O)[C@@H]1CCCN1C(=O)[C@H](CCCCN)NC(=O)[C@@H](N)CCCCN)C(=O)N[C@@H](CC(C)C)C(=O)O` (H-KKP[N(4-hydroxyphenethyl)Gly]IL-OH) was tested, and the Ki [1] was 32 µM, the Ki [2] was 0.0043 µM and the Ratio Ki (Homo sapiens) was 7400. The EC50 [3] was 0.59 µM and the Emax [4] was 3.1.

Work on `CC[C@H](C)[C@H](NC(=O)[C@H](Cc1ccc(O)cc1)NC(=O)[C@@H]1CCCN1C(=O)CN(CCCCN)C(=O)[C@@H](N)CCCCN)C(=O)N[C@@H](CC(C)C)C(=O)O` yielded a Ki [2] of 0.021 µM.

Compound `CC[C@H](C)[C@H](NC(=O)[C@H](Cc1ccc(O)cc1)NC(=O)[C@@H]1CCCN1C(=O)[C@H](CCCNC(=N)N)NC(=O)[C@@H](N)CCCNC(=N)N)C(=O)N[C@@H](C)C(=O)O` has a Ki [2] of 1.3 µM.

Compound `CC[C@H](C)[C@H](NC(=O)[C@H](Cc1ccc(O)cc1)NC(=O)[C@@H]1CCCN1C(=O)[C@H](CCCCN)NC(=O)CNCCCCN)C(=O)N[C@@H](CC(C)C)C(=O)O` has a Ki [2] of 0.00074 µM.

H-RRPYAL-OH [listing 1 of 2 here] was tested, and the Ratio Ki (Homo sapiens) was 1.6.

Work on H-RRPYAL-OH [listing 2 of 2 here] yielded a Ki [1] of 0.1 µM and a Ki [2] of 0.063 µM.

H-RRAYIL-OH [listing 2 of 2 here] gave a Ki [1] of 0.026 µM and a Ki [2] of 0.063 µM.

In the case of `CC[C@H](C)[C@H](NC(=O)[C@H](Cc1ccc(O)cc1)NC(=O)[C@@H]1CCCN1C(=O)[C@H](CCCCN)NC(=O)[C@@H](N)CCCCN)C(=O)N(CC(=O)O)CC(C)C`, the Ki [2] is reported as 1.6 µM.

`CC[C@H](C)[C@H](NC(=O)CN(CCc1ccc(O)cc1)C(=O)[C@@H]1CCCN1C(=O)[C@H](CCCNC(=N)N)NC(=O)[C@@H](N)CCCNC(=N)N)C(=O)N[C@@H](CC(C)C)C(=O)O` was tested, and the Ki [2] was 0.0088 µM, the EC50 [3] was 0.48 µM and the Activity [6] was “Dose-dependent effect”.

`CC[C@H](C)[C@H](NC(=O)CN(CCc1ccccn1)C(=O)[C@@H]1CCCN1C(=O)[C@H](CCCNC(=N)N)NC(=O)[C@@H](N)CCCNC(=N)N)C(=O)N[C@@H](CC(C)C)C(=O)O` was tested, and the Ki [2] was 0.1 µM.

H-RAPYIL-OH [listing 1 of 2 here] was tested, and the Ratio Ki (Homo sapiens) was 0.46.

For `CC[C@H](C)[C@H](NC(=O)CN(Cc1ccc(O)cc1)C(=O)[C@@H]1CCCN1C(=O)[C@H](CCCCN)NC(=O)[C@@H](N)CCCCN)C(=O)N[C@@H](CC(C)C)C(=O)O` (H-KKP[Gly(N-4-hydroxybenzyl)]IL-OH), the Ki [1] was 30 µM, the Ki [2] was 1 µM and the Ratio Ki (Homo sapiens) was 30.

Work on H-RRPAIL-OH [listing 2 of 2 here] yielded a Ratio Ki (Homo sapiens) of 16.

With `CC[C@H](C)[C@H](NC(=O)CN(CCc1ccc(OC)cc1)C(=O)[C@@H]1CCCN1C(=O)[C@H](CCCN=C(N)N)NC(=O)[C@@H](N)CCCN=C(N)N)C(=O)N[C@@H](CC(C)C)C(=O)O` the Ki [2] was 0.038 µM.

Compound H-RAPYIL-OH [listing 2 of 2 here] has a Ki [1] of 0.011 µM and a Ki [2] of 0.024 µM.

With `CC[C@H](C)[C@H](NC(=O)[C@H](Cc1ccc(O)cc1)NC(=O)[C@@H]1CCCN1C(=O)[C@H](CCCCN)NC(=O)[C@@H](N)CCCCN)C(=O)N[C@@H](CC(C)C)C(=O)O` the Ki [2] was 0.0061 µM.
